Drawing on PubChem BioAssay AID463209 (The Scripps Research Institute Molecular Screening Center, 2010), this text covers inhibition for 13 compounds.

Each structure is given as a SMILES string. The source made the active and inactive calls.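 Rule for the calls: active = parasite growth inhibition of at least 50% in red blood cells; inactive = the rest.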

In this assay the test system is P. falciparum 3D7 in RBCs, 3H-hypoxanthine incorporation, 48 h. The experiment in a line: P. falciparum growth inhibition in erythrocytes, late-stage follow-up, P. falciparum M1AAP inhibitor project, cell-based, radiolabel readout, RBCs (AID 463209). To be noted: at 10 µM; hits give high values. The method in brief:
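Test system: P. falciparum 3D7-infected erythrocytes; doses: 10 µM single dose; schedule: 48 h compound exposure at 37 °C, 5% O2/5% CO2/90% N2; measured by: beta counting of incorporated 3H-hypoxanthine after cell harvest; controls: uninfected RBC background wells and DMSO-treated infected wells; medium: hypoxanthine-free RPMI medium with 10% serum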
A word on the inhibition: it is the drop in the measured response relative to a control, in per cent. With `O=C1/C(=C/c2cccs2)SC(=S)N1NS(=O)(=O)c1ccccc1`, the inhibition was 1% (inactive).

For the compound `O=C(Nn1c(C2CCC2)nc2ccccc2c1=O)c1cccs1`, the inhibition is 8% (inactive).

In the case of `O=C1N=c2ccccc2=C1c1sc(=S)n(NC(=O)c2cccc(O)c2)c1O`, the inhibition is 0% (inactive). Turning to `O=C(NCc1cccc(F)c1)C1CCN(S(=O)(=O)Cc2ccccc2)CC1`, the inhibition is 15% (inactive).

Take `O=C(O)CCC(=O)N1N=C(c2c(-c3ccccc3)c3cc(Cl)ccc3[nH]c2=O)CC1c1cccs1` (stereo not drawn): the inhibition was 0% (inactive). As to `O=C(NCc1ccco1)C1CCCN(S(=O)(=O)c2cccc3nonc23)C1` (stereo not drawn), the inhibition is 0% (inactive). Turning to `O=C(O)CCC(=O)N1N=C(c2c(-c3ccccc3)c3cc(Cl)ccc3[nH]c2=O)CC1c1ccco1` (stereo not drawn), the inhibition is 0% (inactive). Regarding `CC(=O)N1N=C(c2c(O)n(C)c(=O)n(C)c2=O)CC1c1ccccc1` (stereo not drawn), the inhibition was 2% (inactive). `COc1ccccc1-c1nc2ccccc2c(=O)n1NC(=O)c1cccs1`: the inhibition was 4% (inactive).

On to `COc1ccc(C2CC(c3c(-c4ccccc4)c4cc(Cl)ccc4[nH]c3=O)=NN2C(=O)CCC(=O)O)cc1` (stereo not drawn), for which the inhibition is 0% (inactive). For `O=C(NCCC1=CCCCC1)C1CCN(S(=O)(=O)c2ccc(Br)s2)CC1` the value was 0% (inactive); for `COc1ccc(OC)c(/C=C2\SC(=S)N(C(C(=O)O)c3ccccc3)C2=O)c1` (stereo not drawn), 3% (inactive). In the case of `O=C1N=c2ccccc2=C1c1sc(=S)n(NC(=O)c2ccccc2)c1O` it was 6% (inactive).
